According to ChEMBL document CHEMBL4024793, “Development of Stem-Cell-Mobilizing Agents Targeting CXCR4 Receptor for Peripheral Blood Stem Cell Transplantation and Beyond” (J Med Chem, 2018):

How the values were obtained:
[1] = Acute toxicity in sc dosed C57BL/6 mouse assessed as maximum tolerated dose by measuring mortality; assay type: organism-based; conditions: in vivo
In short: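 Male C57BL/6 or ICR mice (n = 3/group) dosed subcutaneously with escalating doses, low to high; MTD taken as highest dose giving zero mortality (0/3).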

[2] = molecular target: C-X-C chemokine receptor type 4 (Homo sapiens, UniProt P61073); experiment: Displacement of [125I]CXCL12 from human CXCR4 expressed in HEK293 cell membranes after 1.5 hrs by Topcount method
[3] = Cmax in C57BL/6 mouse at 6 mg/kg, sc measured up to 4 hrs post dose by LC-MS/MS analysis; assay type: ADME, organism-based; design: dose 6 mg/kg, route subcutaneous; conditions: in vivo
In short: (§1)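 Male C57BL/6 mice (23.4–25.4 g), quarantined one week, non-fasted, n = 3; single SC dose of 6 mg/kg in 100% saline. Blood taken by cardiac puncture at 0, 0.03, 0.08, 0.25, 1, 1.5, 2 and 4 h and stored at -80 °C. Plasma analysed by LC–MS/MS; parameters from non-compartmental analysis; mean ± SD.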

[4] = Half life in C57BL/6 mouse at 6 mg/kg, sc measured up to 4 hrs post dose by LC-MS/MS analysis; assay type: ADME, organism-based; conditions: in vivo; in short: as §1
[5] = AUC (0 to 4 hrs) in C57BL/6 mouse at 6 mg/kg, sc measured up to 4 hrs post dose by LC-MS/MS analysis; assay type: ADME, organism-based; design: dose 6 mg/kg, time < 4 hr, route subcutaneous; conditions: in vivo; in short: as §1

Chain of C-X-C chemokine receptor type 4 (P61073 whole entry): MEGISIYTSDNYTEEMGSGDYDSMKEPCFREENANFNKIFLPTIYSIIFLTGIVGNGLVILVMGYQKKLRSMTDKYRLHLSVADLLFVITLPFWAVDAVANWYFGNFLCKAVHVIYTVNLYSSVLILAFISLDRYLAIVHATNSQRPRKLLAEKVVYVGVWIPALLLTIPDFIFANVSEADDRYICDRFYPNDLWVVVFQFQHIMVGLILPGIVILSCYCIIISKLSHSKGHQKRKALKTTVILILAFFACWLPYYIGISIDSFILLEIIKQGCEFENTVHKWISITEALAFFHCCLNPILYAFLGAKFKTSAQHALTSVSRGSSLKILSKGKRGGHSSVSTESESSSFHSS

FC(F)(F)c1cc(NC2CCNCC2)nc(NCc2cn(CCCNCCCNC3CCCCC3)nn2)n1
MTD [1]: 10 mg/kg | IC50 [2]: 860 nM

Cc1cc(NC2CCN(C(=O)CNCCC(=O)O)CC2)nc(NCc2cn(CCCNCCCNC3CCCCC3)nn2)n1
MTD [1]: 100 mg/kg | IC50 [2]: 82.6 nM

c1cc(NC2CCNCC2)nc(NCc2cn(CCCNCCCNC3CCCCC3)nn2)n1
MTD [1]: 10 mg/kg | IC50 [2]: 34.1 nM

Clc1cc(NC2CCNCC2)nc(NCc2cn(CCCNCCCNC3CCCCC3)nn2)n1
MTD [1]: 10 mg/kg | IC50 [2]: 708 nM

Cc1cc(NC2CCNCC2)nc(NCc2cn(CCCNCCCNC3CCCCC3)nn2)n1
MTD [1]: 10 mg/kg | IC50 [2]: 23.9 nM

Cc1cc(N(C)C2CCN(C(=O)CCNCC(=O)O)CC2)nc(NCc2cn(CCCNCCCNC3CCCCC3)nn2)n1
MTD [1]: 50 mg/kg | IC50 [2]: 97.6 nM

Cc1cc(NC2CCN(C(=O)CCNCCC(=O)O)CC2)nc(NCc2cn(CCCNCCCNC3CCCCC3)nn2)n1
MTD [1]: 50 mg/kg | IC50 [2]: 72.2 nM

Cc1cc(NC2CCN(C(=O)CCNCCP(=O)(O)O)CC2)nc(NCc2cn(CCCNCCCNC3CCCCC3)nn2)n1
IC50 [2]: 147 nM

Cc1cc(NC2CCN(CCCCC(=O)O)CC2)nc(NCc2cn(CCCNCCCNC3CCCCC3)nn2)n1
MTD [1]: 75 mg/kg | IC50 [2]: 93 nM

CCCN1CCC(Nc2cc(C)nc(NCc3cn(CCCNCCCNC4CCCCC4)nn3)n2)CC1
MTD [1]: 10 mg/kg | IC50 [2]: 47.8 nM

CC(C)c1cc(NC2CCNCC2)nc(NCc2cn(CCCNCCCNC3CCCCC3)nn2)n1
MTD [1]: 10 mg/kg | IC50 [2]: 61.1 nM

CCc1cc(NC2CCNCC2)nc(NCc2cn(CCCNCCCNC3CCCCC3)nn2)n1
MTD [1]: 10 mg/kg | IC50 [2]: 46.8 nM

Cc1cc(NC2CCN(CCC#N)CC2)nc(NCc2cn(CCCNCCCNC3CCCCC3)nn2)n1
MTD [1]: 20 mg/kg | IC50 [2]: 72.1 nM

Cc1cc(NC2CCN(CCC(=O)O)CC2)nc(NCc2cn(CCCNCCCNC3CCCCC3)nn2)n1
MTD [1]: 75 mg/kg | IC50 [2]: 81.8 nM

Cc1cc(NC2CCN(CCC(N)=O)CC2)nc(NCc2cn(CCCNCCCNC3CCCCC3)nn2)n1
MTD [1]: 20 mg/kg | IC50 [2]: 25.6 nM

COc1cc(NC2CCNCC2)nc(NCc2cn(CCCNCCCNC3CCCCC3)nn2)n1
MTD [1]: 10 mg/kg | IC50 [2]: 473 nM

c1cc(CN2CCCNCCNCCCNCC2)ccc1CN1CCCNCCNCCCNCC1 [PLERIXAFOR]
Cmax [3]: 6200 ng/mL | half-life [4]: 1.4 h | AUC(0-t) at 4 h [5]: 7150 ng·h/mL

CCc1cc(NC2CCN(C(=O)CCNCC(=O)O)CC2)nc(NCc2cn(CCCNCCCNC3CCCCC3)nn2)n1
MTD [1]: 50 mg/kg | IC50 [2]: 72 nM

Cc1cc(NC2CCN(C(=O)CCCC(=O)O)CC2)nc(NCc2cn(CCCNCCCNC3CCCCC3)nn2)n1
MTD [1]: 50 mg/kg | IC50 [2]: 158 nM

Cc1cc(NC2CCN(C(=O)CC[C@H](N)C(=O)O)CC2)nc(NCc2cn(CCCNCCCNC3CCCCC3)nn2)n1
MTD [1]: 50 mg/kg | IC50 [2]: 71.1 nM

O=C(O)CNCCC(=O)N1CCC(Nc2ccnc(NCc3cn(CCCNCCCNC4CCCCC4)nn3)n2)CC1
MTD [1]: 100 mg/kg | IC50 [2]: 399 nM

Cc1cc(NC2CCN(C(=O)CCCNCC(=O)O)CC2)nc(NCc2cn(CCCNCCCNC3CCCCC3)nn2)n1
MTD [1]: 75 mg/kg | IC50 [2]: 88.5 nM

Cc1cc(NC2CCN(C(=O)CCNCP(=O)(O)O)CC2)nc(NCc2cn(CCCNCCCNC3CCCCC3)nn2)n1
MTD [1]: 100 mg/kg | IC50 [2]: 91.6 nM
